Source: ChEMBL document CHEMBL1764975, “A new DNA gyrase inhibitor subclass of the cyclothialidine family based on a bicyclic dilactam-lactone scaffold. Synthesis and antibacterial properties” (J Med Chem, 2011)
In brackets after ≈: the same amount, converted by molar mass.

Tests used:
Escherichia coli [1] = assay: Inhibition of Escherichia coli DNA gyrase A2B2 complex after 30 mins by supercoiling assay
Staphylococcus aureus [2] = assay: (§1) Antimicrobial activity against Staphylococcus aureus Smith after 18 hrs by agar dilution method; type: functional
In short: (§2)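 Agar dilution on Mueller-Hinton medium, inoculum 10⁴ CFU/spot; MIC is the minimum inhibitory concentration against the named strain.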

Staphylococcus aureus [3] = assay: Antimicrobial activity against Staphylococcus aureus Smith infected in iv dosed septicaemia Swiss albino mouse model after 4 days; type: functional; conditions: 96 h
In short: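 Septicaemia model in mice infected with S. aureus Smith, compound given iv. In experiments with 0-1 survivors among 5-10 control mice, ED₅₀ (mg/kg) taken as lowest dose giving 3-5 survivors out of 5 infected mice.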

Staphylococcus aureus [4] = assay: Antimicrobial activity against multidrug-resistant Staphylococcus aureus after 18 hrs by agar dilution method; type: functional
In short: (§3)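 Agar dilution on Mueller-Hinton agar, inoculum 10⁴ CFU/spot, against panels of multiresistant clinical strains (S. aureus 11, E. faecalis 16, E. faecium 23). MIC_50/90 in μg/mL taken as the minimum concentration inhibiting at least 50% or 90% of the strains tested.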

Staphylococcus aureus [5] = assay: Antimicrobial activity against Staphylococcus aureus ATCC 25923 after 18 hrs by agar dilution method; type: functional; conditions: ATCC 25923, 18 h; in short: as §2
[6] = tested on: Staphylococcus epidermidis; assay: Antimicrobial activity against Staphylococcus epidermidis 16/2 after 18 hrs by agar dilution method; type: functional; conditions: 16/2, 18 h; in short: as §2
[7] = tested on: Stenotrophomonas maltophilia; assay: Antimicrobial activity against Xanthomonas maltophilia IAC 739 after 18 hrs by agar dilution method; type: functional; conditions: IAC 739, 18 h; in short: as §2
Escherichia coli [8] = assay: Antimicrobial activity against Escherichia coli 25922 after 18 hrs by agar dilution method; type: functional; conditions: Escherichia coli, 25922, 18 h; in short: as §2
Streptococcus pyogenes = assay: Antimicrobial activity against Streptococcus pyogenes b15 after 18 hrs by agar dilution method; type: functional; conditions: b15, 18 h; in short: as §2
Staphylococcus aureus [9] = assay: as §1; type: functional; in short: as §2; remark: listed apart in the source
Enterococcus faecalis [10] = assay: Antimicrobial activity against Enterococcus faecalis 6 after 18 hrs by agar dilution method; conditions: Enterococcus faecalis, 6, 18 h
[11] = Octanol-water partition coefficient, log D of the compound at pH 7.4 by shake-flask method; type: physicochemical
In short: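 Octanol/water partition measured by shake-flask at pH 7.4.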

Enterococcus faecalis [12] = assay: Antimicrobial activity against multidrug-resistant Enterococcus faecalis after 18 hrs by agar dilution method; type: functional; in short: as §3
Enterococcus faecium = assay: Antimicrobial activity against multidrug-resistant Enterococcus faecium after 18 hrs by agar dilution method; type: functional; in short: as §3

SMILES | MNEC (Escherichia coli [1]) [µg/mL] | MIC (Staphylococcus aureus [2]) [µg/mL] | ED50 (Staphylococcus aureus [3]) [mg/kg] | also measured
COc1cc(O)c2c(c1Br)C(=O)OCCN(S(C)(=O)=O)CC(=O)N[C@H](c1nc(C)no1)CSC2 | 0.1 | 64 (≈ 110 µM) | – | –
COc1cc(O)c2c(c1C)C(=O)OC[C@H](CO)CCC(=S)N[C@H](c1nc(C)no1)CSC2 | 0.002 | 0.5 (≈ 1.04 µM) | 12.5 | –
COc1cc(O)c2c(c1Br)C(=O)OCCN(C(=O)C(C)(C)C)CC(=O)N[C@H](c1nc(C)no1)CSC2 | 0.05 | 0.5 (≈ 0.854 µM) | > 12 | –
COc1cc(O)c2c(c1Br)C(=O)OCC(=O)NCC(=S)N[C@H](c1nc(CN)no1)CSC2.Cl | 0.05 | 1 | > 12 | –
COc1cccc(OC)c1C(=O)N[C@@H]1C(=O)N2[C@@H]1SC(C)(C)[C@@H]2C(=O)O [METHICILLIN] | – | – | – | MIC50 (Staphylococcus aureus [4]): 256 µg/mL (≈ 673 µM); MIC90 (Staphylococcus aureus [4]): > 256 µg/mL
COc1cc(O)c2c(c1C)C(=O)OC[C@@H](CO)CCC(=S)N[C@H](c1nc(C)no1)CSC2 | 0.05 | 1 (≈ 2.08 µM) | > 25 | –
COc1cc(O)c2c(c1Br)C(=O)O[C@H](c1ccccc1)C(=O)NCC(=O)N[C@H](c1nc(C)no1)CSC2 | 0.2 | > 64 | – | –
COc1cc(O)c2c(c1Br)C(=O)OCC(=O)N(C)CC(=O)N[C@H](c1nc(C)no1)CSC2 | 0.05 | 2 (≈ 3.78 µM) | > 12.5 | –
COc1cc(O)c2c(c1Br)C(=O)OCCN(C(=O)[C@H](C)N)CC(=O)N[C@H](c1nc(C)no1)CSC2.Cl | 0.1 | > 64 | – | –
COc1cc(O)c2c(c1C)C(=O)OCC(=O)NCC(=O)N[C@H](c1nc(C)no1)CSC2 | 0.01 | 8 (≈ 17.8 µM) | > 25 | MIC (Staphylococcus aureus [5]): 32 µg/mL (≈ 71 µM); MIC [6]: 1 µg/mL (≈ 2.22 µM); MIC [7]: > 64 µg/mL; MIC (Escherichia coli [8]): > 64 µg/mL; MIC (Streptococcus pyogenes): 2 µg/mL (≈ 4.44 µM); MIC (Staphylococcus aureus [9]): 8 µg/mL (≈ 17.8 µM); MIC (Enterococcus faecalis [10]): 8 µg/mL (≈ 17.8 µM); logD [11]: 1.05
COc1cc(O)c2c(c1C)C(=O)OC[C@@H](CO)CCC(=O)N[C@H](c1nc(C)no1)CSC2 | 0.1 | 64 (≈ 137 µM) | – | –
COc1cc(O)c2c(c1Br)C(=O)O[C@H](c1ccccc1)C(=O)NCC(=S)N[C@H](c1nc(C)no1)CSC2 | 1 | 0.5 (≈ 0.823 µM) | > 25 | –
COc1cc(O)c2c(c1Cl)C(=O)OCCCCC(=S)N[C@H](c1nc(C)no1)CSC2 | 0.002 | 0.25 (≈ 0.53 µM) | – | –
COc1cc(O)c2c(c1Br)C(=O)OCCN(C(=O)C1CC1)CC(=O)N[C@H](c1nc(C)no1)CSC2 | 0.1 | 8 (≈ 14 µM) | – | –
CO[C@@H]1[C@@H](OC(N)=O)[C@@H](O)[C@H](Oc2ccc3c(O)c(NC(=O)c4ccc(O)c(CC=C(C)C)c4)c(=O)oc3c2C)OC1(C)C [NOVOBIOCIN] | – | – | 3 | MIC (Staphylococcus aureus [5]): 0.25 µg/mL (≈ 0.408 µM); MIC [6]: 0.25 µg/mL (≈ 0.408 µM); MIC [7]: > 64 µg/mL; MIC (Escherichia coli [8]): > 64 µg/mL; MIC (Streptococcus pyogenes): 1 µg/mL (≈ 1.63 µM); MIC (Staphylococcus aureus [9]): 0.12 µg/mL (≈ 0.196 µM); MIC (Enterococcus faecalis [10]): 4 µg/mL (≈ 6.53 µM)
COc1cc(O)c2c(c1Br)C(=O)O[C@H](C)C(=O)NCC(=S)N[C@H](c1nc(C)no1)CSC2 | 0.2 | 0.5 (≈ 0.917 µM) | > 12.5 | –
COc1cc(O)c2c(c1Br)C(=O)OCCN(C)CC(=O)N[C@H](c1nc(C)no1)CSC2.Cl | 0.05 | 1 | > 25 | –
CN[C@H](CC(C)C)C(=O)N[C@H]1C(=O)N[C@@H](CC(N)=O)C(=O)N[C@H]2C(=O)N[C@H]3C(=O)N[C@H](C(=O)N[C@H](C(=O)O)c4cc(O)cc(O)c4-c4cc3ccc4O)[C@H](O)c3ccc(c(Cl)c3)Oc3cc2cc(c3O[C@@H]2O[C@H](CO)[C@@H](O)[C@H](O)[C@H]2O[C@H]2C[C@](C)(N)[C@H](O)[C@H](C)O2)Oc2ccc(cc2Cl)[C@H]1O [VANCOMYCIN] | – | – | 1.5 | MIC50 (Enterococcus faecalis [12]): 2 µg/mL (≈ 1.38 µM); MIC90 (Enterococcus faecalis [12]): 256 µg/mL (≈ 177 µM); MIC [7]: > 64 µg/mL; MIC50 (Enterococcus faecium): 256 µg/mL (≈ 177 µM); MIC90 (Enterococcus faecium): > 256 µg/mL; MIC (Escherichia coli [8]): > 64 µg/mL; MIC (Streptococcus pyogenes): 1 µg/mL (≈ 0.69 µM); MIC50 (Staphylococcus aureus [4]): 2 µg/mL (≈ 1.38 µM); MIC90 (Staphylococcus aureus [4]): 4 µg/mL (≈ 2.76 µM)
COC(=O)[C@@H]1CSCc2c(O)cc(OC)c(C)c2C(=O)OCCOCC(=S)N1 | 0.1 | 2.37 (≈ 5.52 µM) | – | –
COc1cc(O)c2c(c1Cl)C(=O)OCCCCC(=S)N[C@H](c1nc(CN)no1)CSC2.Cl | 0.002 | 0.12 | 6 | MIC (Staphylococcus aureus [5]): 0.5 µg/mL; MIC [6]: < 0.12 µg/mL; MIC [7]: 4 µg/mL; MIC (Escherichia coli [8]): 64 µg/mL; MIC (Streptococcus pyogenes): 0.25 µg/mL; MIC (Staphylococcus aureus [9]): 0.12 µg/mL; MIC (Enterococcus faecalis [10]): < 0.12 µg/mL; logD [11]: 1.89
COc1cc(O)c2c(c1Br)C(=O)O[C@H](C)C(=O)NCC(=O)N[C@H](c1nc(C)no1)CSC2 | 0.05 | 2 (≈ 3.78 µM) | > 12.5 | –
COc1cc(O)c2c(c1C)C(=O)O[C@H](CO)CCCC(=S)N[C@H](c1nc(CO)no1)CSC2 | 0.01 | 10 (≈ 20.1 µM) | – | –
COCc1noc([C@@H]2CSCc3c(O)cc(OC)c(Br)c3C(=O)OCC(=O)NCC(=O)N2)n1 | 0.05 | 8 (≈ 14.7 µM) | – | –
